Experimental findings from paper PMC11327602 (Heliyon, 2024) are described below.

Each structure is given as a SMILES string. Where “and” joins values, the source holds several entries; their conditions need not be identical. Equal values may be shown once.

Assay [1] deals with Bacillus Pasteurii urease (Sporosarcina pasteurii, UniProt P41020). The experiment in a line: Urease inhibition assay. In kind it is biochemical. The note with it: Enzyme (SEM ±) B.P Urease, IC50, mean ± SEM, 3 experiments.
In assay [2] the target is α-Glucosidase (Saccharomyces cerevisiae, UniProt P53341). The experiment in a line: α-Glucosidase inhibition assay. The class given is biochemical. In a few lines:
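Test compound (200–800 μg/mL) pre-incubated 5 min at 37 °C with 2 % w/v starch (sucrose) solution in 0.2 M Tris buffer, pH 8.0. 5 mM p-nitrophenyl-α-D-glucopyranoside added intermittently, then α-glucosidase (1 U/mL), 40 min at 35 °C. Stopped with […]; absorbance read at 405 nm. % inhibition = (control − sample)/control × 100; samples above 50 % taken to IC50.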

Assay [3] is described as follows: DPPH free radical scavenging activity. The conditions noted are these: for IC50: read-out: DPPH scavenging IC50. On the technique in general: Loss of DPPH colour is used to gauge radical scavenging.
Assay [4] can be described thus: Superoxide anion scavenging assay. The conditions noted are these: for IC50: read-out: superoxide anion scavenging IC50.
Assay [5] has as its target jack bean urease (Canavalia ensiformis, UniProt P07374). The experiment in a line: Urease inhibition assay. The class given is biochemical. The conditions noted are these: for IC50: Enzyme (SEM ±) J.B Urease, IC50, mean ± SEM, 3 experiments.
A short description of assay [6]: ABTS method. The note with it: for IC50: read-out: ABTS scavenging IC50.

jack bean urease, sequence (P07374 whole entry, looked up): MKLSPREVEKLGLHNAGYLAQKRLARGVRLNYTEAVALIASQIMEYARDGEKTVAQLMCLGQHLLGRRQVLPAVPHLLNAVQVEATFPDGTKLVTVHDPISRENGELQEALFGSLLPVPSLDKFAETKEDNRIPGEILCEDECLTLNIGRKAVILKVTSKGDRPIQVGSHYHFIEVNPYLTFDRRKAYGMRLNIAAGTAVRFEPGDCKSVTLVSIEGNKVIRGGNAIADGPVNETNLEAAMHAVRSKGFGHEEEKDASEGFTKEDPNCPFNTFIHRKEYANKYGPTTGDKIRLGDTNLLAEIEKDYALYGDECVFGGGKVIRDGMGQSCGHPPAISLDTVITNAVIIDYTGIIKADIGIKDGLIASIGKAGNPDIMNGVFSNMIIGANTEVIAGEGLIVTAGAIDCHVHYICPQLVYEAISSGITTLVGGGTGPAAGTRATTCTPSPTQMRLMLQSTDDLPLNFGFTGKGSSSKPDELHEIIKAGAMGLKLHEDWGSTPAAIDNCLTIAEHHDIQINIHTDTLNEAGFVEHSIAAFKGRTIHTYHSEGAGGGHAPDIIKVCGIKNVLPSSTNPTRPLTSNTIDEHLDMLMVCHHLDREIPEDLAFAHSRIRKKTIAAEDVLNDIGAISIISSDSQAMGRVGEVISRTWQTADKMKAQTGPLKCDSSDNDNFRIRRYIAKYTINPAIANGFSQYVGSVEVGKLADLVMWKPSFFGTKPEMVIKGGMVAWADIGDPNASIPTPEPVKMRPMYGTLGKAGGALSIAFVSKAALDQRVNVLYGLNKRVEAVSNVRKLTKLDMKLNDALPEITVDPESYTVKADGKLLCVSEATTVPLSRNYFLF
α-Glucosidase, sequence (P53341 whole entry): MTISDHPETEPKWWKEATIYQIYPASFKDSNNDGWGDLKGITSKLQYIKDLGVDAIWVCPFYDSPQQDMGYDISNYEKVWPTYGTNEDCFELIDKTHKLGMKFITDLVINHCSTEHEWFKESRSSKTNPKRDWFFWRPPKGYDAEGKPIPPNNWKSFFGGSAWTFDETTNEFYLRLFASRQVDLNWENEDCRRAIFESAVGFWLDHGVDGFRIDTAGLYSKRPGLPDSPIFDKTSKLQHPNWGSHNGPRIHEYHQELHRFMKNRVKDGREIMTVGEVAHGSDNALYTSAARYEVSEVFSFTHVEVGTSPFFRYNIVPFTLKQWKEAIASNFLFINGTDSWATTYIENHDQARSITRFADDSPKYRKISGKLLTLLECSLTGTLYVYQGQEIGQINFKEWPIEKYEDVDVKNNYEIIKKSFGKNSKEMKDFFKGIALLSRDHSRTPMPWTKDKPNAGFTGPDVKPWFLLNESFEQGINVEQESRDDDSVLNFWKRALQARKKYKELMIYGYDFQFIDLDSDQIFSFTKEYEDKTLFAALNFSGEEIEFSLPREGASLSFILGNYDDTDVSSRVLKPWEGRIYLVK
Bacillus Pasteurii urease, sequence (P41020 whole entry): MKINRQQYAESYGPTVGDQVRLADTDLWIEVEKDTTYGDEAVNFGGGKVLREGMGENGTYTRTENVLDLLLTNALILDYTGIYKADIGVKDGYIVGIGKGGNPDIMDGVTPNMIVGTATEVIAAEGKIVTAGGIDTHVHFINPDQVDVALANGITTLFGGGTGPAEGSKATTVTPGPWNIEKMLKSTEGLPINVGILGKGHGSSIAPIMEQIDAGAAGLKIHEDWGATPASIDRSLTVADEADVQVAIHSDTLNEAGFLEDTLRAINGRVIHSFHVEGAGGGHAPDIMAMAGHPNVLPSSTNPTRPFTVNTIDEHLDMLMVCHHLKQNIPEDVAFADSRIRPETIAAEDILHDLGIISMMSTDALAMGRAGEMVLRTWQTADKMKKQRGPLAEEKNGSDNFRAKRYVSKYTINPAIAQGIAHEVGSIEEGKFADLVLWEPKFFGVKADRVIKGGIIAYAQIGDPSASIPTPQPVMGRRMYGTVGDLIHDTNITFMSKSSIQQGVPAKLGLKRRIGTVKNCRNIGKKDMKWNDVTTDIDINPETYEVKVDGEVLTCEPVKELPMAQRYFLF
Bacillus Pasteurii urease, sequence (P41021 whole entry partner): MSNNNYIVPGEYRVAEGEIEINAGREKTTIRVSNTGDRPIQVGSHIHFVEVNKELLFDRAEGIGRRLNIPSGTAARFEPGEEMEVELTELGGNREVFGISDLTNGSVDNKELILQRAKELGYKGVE
Bacillus Pasteurii urease, sequence (P41022 whole entry partner): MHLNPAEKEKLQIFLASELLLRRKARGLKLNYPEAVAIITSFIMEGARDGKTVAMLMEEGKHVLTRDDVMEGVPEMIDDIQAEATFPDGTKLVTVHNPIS

On to `CN(c1nccs1)S(=O)(=O)c1ccc(Cl)cc1` [Compound 37, 4-Chloro-N-methyl-N-(thiazol-2-yl)benzenesulfonamide], for which the IC50 is 25.4 ± 0.31 µM in assay [1]; 57.1 ± 0.11 µM in assay [3]; 54 ± 0.15 µM in assay [4]; 21.02 ± 0.21 µM in assay [5]; 34.11 ± 0.16 µM in assay [6]. In assay [2], the “Type of Inhibition (α-glucosidase and α-amylase)” value (from here on “Type of Inhibition”) was “Non-competitive”. For the same compound, in assay [2], the “inhibition against both enzymes (α-glucosidase and α-amylase), in words” value is recorded as “weak inhibition”. Further, the “DPPH % Scavenging” value is on record as 19 ± 0.17% in assay [3] (25 μM), 42.4 ± 0.8% in assay [3] (50 μM), 66.8 ± 0.15% in assay [3] (75 μM) and 99.1 ± 0.21% in assay [3] (100 μM). Further, the “superoxide anion % scavenging” value was found to be 37 ± 0.21% in assay [4] (25 μM), 43 ± 0.6% in assay [4] (50 μM), 67 ± 0.03% in assay [4] (75 μM) and 99 ± 0.15% in assay [4] (100 μM). Moreover, the “Types of inhibition (urease)” value in assay [5] was “Competitive”. For the same compound, the “ABTS % Scavenging” value in assay [6] (10 μM) came to 30.22 ± 0.22%; in assay [6] (20 μM), 41.25 ± 0.11%; in assay [6] (30 μM), 48.01 ± 0.12%; in assay [6] (40 μM), 65.5 ± 0.07%; in assay [6] (50 μM), 99.03 ± 0.15%.
Turning to `C=CCN(c1nccs1)S(=O)(=O)c1ccc([N+](=O)[O-])cc1` [Compound 32, N-Allyl-4-nitro-N-(thiazol-2-yl)benzenesulfonamide], the IC50 amounted to 57.89 ± 0.18 µM in assay [1]; 46.2 ± 0.01 µM in assay [3]; 49 ± 0.12 µM in assay [4]; 52.1 ± 1.12 µM in assay [5]; 31.01 ± 0.09 µM in assay [6]. The “Type of Inhibition” value in assay [2] is listed as “Non-competitive”. Also, the “DPPH % Scavenging” value in assay [3] (25 μM) was 39.2 ± 0.2%; in assay [3] (50 μM), 53.5 ± 0.3%; in assay [3] (75 μM) it was 64.4 ± 0.01%; in assay [3] (100 μM) it was 88.2 ± 0.2%. For the same compound, the “superoxide anion % scavenging” value in assay [4] (25 μM) amounted to 15 ± 0.05%; in assay [4] (50 μM), 32 ± 0.02%; in assay [4] (75 μM) it was 67 ± 0.11%; in assay [4] (100 μM) it was 97 ± 0.51%. In addition, the “Types of inhibition (urease)” value in assay [5] is given as “Non-competitive”. In addition, the “inhibition against both enzymes (J.B. and B.P urease), in words” value in assay [5] is “weak inhibition”. Further, the “ABTS % Scavenging” value worked out at 12.02 ± 0.03% in assay [6] (10 μM); 25.03 ± 0.01% in assay [6] (20 μM); 49.01 ± 0.09% in assay [6] (30 μM); 75.03 ± 0.02% in assay [6] (40 μM); 94.06 ± 0.21% in assay [6] (50 μM).
Consider `CN(c1nccs1)S(=O)(=O)c1ccc(F)cc1` [Compound 38, 4-Fluoro-N-methyl-N-(thiazol-2-yl)benzenesulfonamide], for which the IC50 amounted to 27.15 ± 0.14 µM in assay [1]; 69.5 ± 0.1 µM in assay [3]; 67.6 ± 0.93 µM in assay [4]; 24.31 ± 0.18 µM in assay [5]; 49.03 ± 0.15 µM in assay [6]. The “Type of Inhibition” value in assay [2] is listed as “Non-competitive”. For the same compound, the “DPPH % Scavenging” value in assay [3] (25 μM) was determined as 21.3 ± 0.11%; in assay [3] (50 μM), 67.3 ± 0.2%; in assay [3] (75 μM), 89.3 ± 0.05%; in assay [3] (100 μM) it was 95.01 ± 0.9%. Also, the “superoxide anion % scavenging” value is recorded as 31.5 ± 0.11% in assay [4] (25 μM), 45.01 ± 0.5% in assay [4] (50 μM), 55.7 ± 0.5% in assay [4] (75 μM) and 92.5 ± 0.03% in assay [4] (100 μM). For the same compound, in assay [5], the “Types of inhibition (urease)” value is “Competitive”. Besides, the “ABTS % Scavenging” value in assay [6] (10 μM) was 13.2 ± 0.91%; in assay [6] (20 μM), 35.3 ± 0.42%; in assay [6] (30 μM) it was 41.2 ± 0.71%; in assay [6] (40 μM) it was 48.13 ± 0.11%; in assay [6] (50 μM) it was 79.3 ± 0.44%.
Consider `O=S(=O)(c1ccc(Cl)cc1)N(Cc1ccccc1)c1nccs1` [Compound 23, N-benzyl-4-chloro-N-(thiazol-2-yl)benzenesulfonamide], for which the IC50 in assay [1] amounted to 28.02 ± 0.07 µM; in assay [3], 49.15 ± 0.05 µM; in assay [4], 47 ± 0.11 µM; in assay [5] it was 25.1 ± 0.28 µM; in assay [6] it was 30.01 ± 0.11 µM. The “Type of Inhibition” value in assay [2] is “Non-competitive”. Also, the “DPPH % Scavenging” value in assay [3] (25 μM) stood at 32.6 ± 0.21%; in assay [3] (50 μM) it was 57.3 ± 0.01%; in assay [3] (75 μM), 70.5 ± 0.16%; in assay [3] (100 μM), 93.05 ± 0.32%. Further, the “superoxide anion % scavenging” value was determined as 39 ± 0.3% in assay [4] (25 μM), 60 ± 0.56% in assay [4] (50 μM), 89 ± 0.07% in assay [4] (75 μM) and 103 ± 0.19% in assay [4] (100 μM). Also, the “Types of inhibition (urease)” value in assay [5] was “Non-competitive”. The “ABTS % Scavenging” value is listed as 19.5 ± 0.05% in assay [6] (10 μM); 39.5 ± 0.24% in assay [6] (20 μM); 55.13 ± 0.13% in assay [6] (30 μM); 76.01 ± 0.5% in assay [6] (40 μM); 93.03 ± 0.31% in assay [6] (50 μM).
`C=CCN(c1nccs1)S(=O)(=O)c1ccccc1` [Compound 29, N-allyl-N-(thiazol-2-yl)benzenesulfonamide]: the IC50 was found to be 23.02 ± 0.15 µM in assay [1]; 52.5 ± 0.11 µM in assay [3]; 43 ± 0.17 µM in assay [4]; 21.22 ± 0.17 µM in assay [5]; 43.21 ± 0.15 µM in assay [6]. Further, in assay [2], the “Type of Inhibition” value is “Non-competitive”. Further, the “DPPH % Scavenging” value in assay [3] (25 μM) was determined as 34.5 ± 0.21%; in assay [3] (50 μM), 49.1 ± 0.13%; in assay [3] (75 μM), 77.2 ± 0.7%; in assay [3] (100 μM), 93.5 ± 0.08%. For the same compound, the “superoxide anion % scavenging” value in assay [4] (25 μM) came out at 28 ± 0.07%; in assay [4] (50 μM) it was 73 ± 0.20%; in assay [4] (75 μM), 85 ± 0.13%; in assay [4] (100 μM), 96 ± 0.32%. The “Types of inhibition (urease)” value in assay [5] was “Non-competitive”. The “ABTS % Scavenging” value amounted to 19.2 ± 0.5% in assay [6] (10 μM); 23.07 ± 0.13% in assay [6] (20 μM); 45.01 ± 0.19% in assay [6] (30 μM); 74.12 ± 0.17% in assay [6] (40 μM); 89.19 ± 0.12% in assay [6] (50 μM).
On to `C=CCN(c1nccs1)S(=O)(=O)c1ccc(Br)cc1` [Compound 28, N-Allyl-4-bromo-N-(thiazol-2-yl)benzenesulfonamide], for which the IC50 in assay [1] was 36.1 ± 0.43 µM; in assay [3] it was ~48.4 µM and 48.4 µM; in assay [4], ~39 µM and 39 µM; in assay [5], 29.55 ± 0.12 µM; in assay [6] it was ~35 µM and 35 µM. Also, in assay [2], the “Type of Inhibition” value is reported as “Competitive”. In addition, the “DPPH % Scavenging” value in assay [3] (25 μM) came to 48.2 ± 0.09%; in assay [3] (50 μM), 70.7 ± 0.01%; in assay [3] (75 μM), 85.3 ± 0.3%; in assay [3] (100 μM), 91.2 ± 0.06%. Also, the “superoxide anion % scavenging” value in assay [4] (25 μM) was determined as 25 ± 0.02%; in assay [4] (50 μM) it was 66 ± 0.11%; in assay [4] (75 μM) it was 77 ± 0.18%; in assay [4] (100 μM) it was 99 ± 0.31%. In addition, the “Types of inhibition (urease)” value in assay [5] is recorded as “Non-competitive”. For the same compound, the “ABTS % Scavenging” value turned out to be 10.01 ± 0.02% in assay [6] (10 μM); 27.3 ± 0.05% in assay [6] (20 μM); 48.08 ± 0.9% in assay [6] (30 μM); 55.7 ± 0.22% in assay [6] (40 μM); 99.06 ± 0.25% in assay [6] (50 μM).
Turning to `O=S(=O)(c1ccc(F)cc1)N(Cc1ccccc1)c1nccs1` [Compound 24, N-benzyl-4-fluoro-N-(thiazol-2-yl)benzenesulfonamide], the IC50 came out at 40.88 ± 0.26 µM in assay [1]; 62.5 ± 0.07 µM in assay [3]; 59 ± 0.16 µM in assay [4]; 32.11 ± 0.13 µM in assay [5]; 42.12 ± 0.21 µM in assay [6]. Further, in assay [2], the “Type of Inhibition” value is recorded as “Non-competitive”. Moreover, the “inhibition against both enzymes (α-glucosidase and α-amylase), in words” value in assay [2] is listed as “weak inhibition”. The “DPPH % Scavenging” value in assay [3] (25 μM) is listed as 21.3 ± 0.18%; in assay [3] (50 μM), 44.1 ± 0.55%; in assay [3] (75 μM), 75.1 ± 0.30%; in assay [3] (100 μM), 89.4 ± 0.35%. The “superoxide anion % scavenging” value was 33 ± 0.21% in assay [4] (25 μM), 45 ± 0.35% in assay [4] (50 μM), 84 ± 0.25% in assay [4] (75 μM) and 97 ± 0.15% in assay [4] (100 μM). For the same compound, the “Types of inhibition (urease)” value in assay [5] is given as “Competitive”. Further, the “ABTS % Scavenging” value in assay [6] (10 μM) stood at 25.11 ± 0.11%; in assay [6] (20 μM), 33.6 ± 0.55%; in assay [6] (30 μM), 44.31 ± 0.17%; in assay [6] (40 μM), 48.23 ± 0.51%; in assay [6] (50 μM), 76.23 ± 0.22%.

A word on the IC50: it is the point on the concentration scale where inhibition reaches its midpoint.
